Here are results for 17 molecules from ChEMBL document CHEMBL1149343, “Discovery of antiglioma activity of biaryl 1,2,3,4-tetrahydroisoquinoline derivatives and conformationally flexible analogues” (J Med Chem, 2006).

pIC50: −log10 of the molar value.

One assay relates to C6. Description: Cytotoxicity against rat C6 glioma cell line. It is filed as functional, cell-based. In short, it runs like this:
(§1)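 Cells were maintained in 10% FCS BME (Basal Media Eagle). Compound exposure was in 2% FCS BME for 96 h at 37 °C in humidified 5% CO2. IC50 values came from dose-response experiments over a 4-day incubation.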

A further assay has as its system Astrocyte. Description: Cytotoxicity against rat astrocytes. It is filed as functional, cell-based. The essentials: as §1
For a further assay, the system named is U-87 MG. Description: Cytotoxicity against human U87 cell line. It is filed as functional, cell-based, U-87MG ATCC.
A further assay relates to T98G. As to the kind of experiment: Cytotoxicity against human T98G cell line. It is filed as functional, cell-based.
A further assay has as its system MCF7. Description: Cytotoxicity against human MCF7 cell line. It is filed as functional, cell-based.
The next assay relates to A549. Description: Cytotoxicity against human A549 cell line. It is filed as functional, cell-based.
The subject of a further assay is LNCaP. Description: Cytotoxicity against human LNCaP cell line. It is filed as functional, cell-based.
The test system of the next assay is HeLa. Description: Cytotoxicity against human HeLa cell line. It is filed as functional, cell-based.

Broadly, the pIC50 is the IC50 on a negative log10 scale, so that one unit is a factor of ten. High values mean a small IC50, low ones a large IC50. Regarding `Nc1ccc(CC2NCCc3cc(O)c(O)cc32)cc1` (centres undefined), the pIC50 in the assay on C6 was under 4.30.
As to `COc1cc2c(cc1OC)CN(CCc1ccc(-c3ccccc3)cc1)CC2`, the negative-log IC50 (pIC50) was 5.03 in the assay on C6 and 4.81 with Astrocyte.
Regarding `COc1cc2c(cc1OC)C(Cc1ccc(-c3ccccc3)cc1)NCC2` (centres undefined), the pIC50 in the assay with C6 was 5.39; in the assay with Astrocyte it was 4.08.
Consider `O=C(c1ccccc1)c1ccc(CC2NCCc3cc(O)c(O)cc32)cc1` (centres undefined), for which the pIC50 in the assay with C6 is 5.03; with Astrocyte, 4.68.
In the case of `Oc1ccc(CCNCCc2ccc(-c3ccccc3)cc2)cc1O`, the negative logarithm of the IC50 (pIC50) was 5.07 with C6 and under 4.00 in the assay with Astrocyte.
On to `C=C1C(OC(=O)N(C)C)=C(c2ccc(C)cc2)Oc2cc(Cl)ccc2N1C`, for which the negative-log IC50 (pIC50) in the assay on C6 was 4.43.
Consider `COc1cc2c(cc1OC)C(Cc1ccc(C(=O)c3ccccc3)cc1)NCC2` (centres undefined), for which the pIC50 in the assay on C6 and with Astrocyte was 4.40 each time.
As for `CN1CCc2cc(O)c(O)cc2C1Cc1ccc(-c2ccccc2)cc1` (centres undefined), the pIC50 in the assay with C6 is 5.10; in the assay with Astrocyte it was 4.82.
For the molecule `COc1cc(C(O)C2CNCCc3cc(O)c(O)cc32)cc(OC)c1OC` (centres undefined), the negative-log IC50 (pIC50) in the assay on C6 was under 4.30.
In the case of `COc1ccc(CCN(C)CCc2ccc(-c3ccccc3)cc2)cc1OC`, the pIC50 in the assay on C6 is 4.90; in the assay with Astrocyte, 4.41.
Take `Oc1cc2c(cc1O)C(Cc1ccc(-c3ccccc3)cc1)NCC2` (centres undefined): the pIC50 with C6 was 5.59; with Astrocyte, 4.54; in the assay on U-87 MG, 4.59; in the assay on T98G, 4.99; in the assay with MCF7, 5.42; with A549, 4.99. Besides, the results for the negative logarithm of the IC50 (pIC50) with LNCaP and in the assay with HeLa were 4.97 and 5.52, respectively.
Regarding `O=NN(CCCl)C(=O)NCCCl` [CARMUSTINE], the pIC50 is 5.03 in the assay on C6 and 3.81 with Astrocyte.
The corresponding values for `O=c1[nH]cc(F)c(=O)[nH]1` [FLUOROURACIL] are 5.21 and under 4.00.
In the case of `N[C@@H](Cc1ccc(N(CCCl)CCCl)cc1)C(=O)O` [MELPHALAN], the negative logarithm of the IC50 (pIC50) in the assay on C6 was 4.90; in the assay on Astrocyte it was 4.47.
In the assay on C6, `CCC(C)N(C)C(=O)c1cc2ccccc2c(-c2ccccc2Cl)n1` (centres undefined) [PK-11195] gave a negative logarithm of the IC50 (pIC50) of 4.14.
On the same count and under the same terms, the result for `CN1C(=O)CN=C(c2ccc(Cl)cc2)c2cc(Cl)ccc21` [RO-54864] reads 4.02; that for `COc1cc(C[C@@H]2NCCc3cc(O)c(O)cc32)cc(OC)c1OC` [TRETOQUINOL], under 4.30.
